The assay has as its target 3-beta-hydroxysteroid-Delta(8),Delta(7)-isomerase/Delta(24)-sterol reductase (Homo sapiens) (UniProt Q15125+Q15392). Kind of assay: Inhibition of Delta(8)-Delta(7) sterol isomerase/Delta(24)-sterol reductase-mediated cholesterol biosynthesis in human HL60 cells assessed as increase in zymostenol and zymosterol accumulation. The note with it: HL-60. Format: cell-based. In short, it runs like this:
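HL-60 cells (10^6) incubated 24 h at 37 °C, 5% CO2 in lipid-free medium with 1% LPDS, with compound in ethanol at final 1 or 50 µM. Cells were then saponified in 1 M NaOH at 70 °C for 60 min, extracted into TBME with cholestane internal standard, and silylated with TSIM. The sterol pattern was read by GC-MS full scan, with sterols identified by retention time and MS against authentic samples.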

Calls of active or inactive are those of the source. No cut-off for these calls is given here.

Chain of 3-beta-hydroxysteroid-Delta(8),Delta(7)-isomerase/Delta(24)-sterol reductase (Homo sapiens) (Q15125 whole entry, looked up): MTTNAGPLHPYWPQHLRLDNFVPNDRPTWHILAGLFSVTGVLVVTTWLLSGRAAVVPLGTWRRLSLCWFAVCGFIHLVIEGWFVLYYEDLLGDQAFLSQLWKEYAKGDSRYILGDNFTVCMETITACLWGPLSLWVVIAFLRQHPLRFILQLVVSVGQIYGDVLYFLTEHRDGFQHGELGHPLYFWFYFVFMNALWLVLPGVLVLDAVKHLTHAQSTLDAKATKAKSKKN
Chain of 3-beta-hydroxysteroid-Delta(8),Delta(7)-isomerase/Delta(24)-sterol reductase (Homo sapiens) (Q15392 whole entry, looked up): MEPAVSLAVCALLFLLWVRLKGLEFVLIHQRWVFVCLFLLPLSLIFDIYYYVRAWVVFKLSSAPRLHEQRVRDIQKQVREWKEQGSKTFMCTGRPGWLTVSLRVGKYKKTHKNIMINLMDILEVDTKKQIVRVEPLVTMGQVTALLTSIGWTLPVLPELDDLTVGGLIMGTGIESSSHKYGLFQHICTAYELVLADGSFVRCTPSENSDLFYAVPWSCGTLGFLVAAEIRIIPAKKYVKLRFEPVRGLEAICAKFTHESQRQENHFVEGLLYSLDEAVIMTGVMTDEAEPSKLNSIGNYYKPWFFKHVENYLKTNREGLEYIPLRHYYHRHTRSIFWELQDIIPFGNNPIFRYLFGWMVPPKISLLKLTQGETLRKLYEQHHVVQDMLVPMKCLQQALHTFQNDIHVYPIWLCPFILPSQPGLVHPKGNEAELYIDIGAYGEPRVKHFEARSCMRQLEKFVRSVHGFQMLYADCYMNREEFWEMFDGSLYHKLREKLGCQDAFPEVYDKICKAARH

For the compound `CC/C(=C(\c1ccccc1)c1ccc(OCCN(C)C)cc1)c1ccccc1`, the inhibition result was “Active”.

Values taken from ChEMBL document CHEMBL2331271, “Stereoselective synthesis of a new class of potent and selective inhibitors of human Δ8,7-sterol isomerase” (Bioorg Med Chem, 2013).
